Reference: ChEMBL document CHEMBL4130395, “Meroterpenoids with Protein Tyrosine Phosphatase 1B Inhibitory Activity from a Hyrtios sp. Marine Sponge” (J Nat Prod, 2017)
The source made the active and inactive calls. No cut-off for these calls is given here.

Legend:
[1] = target: T1, Tyrosine-protein phosphatase non-receptor type 1 (Homo sapiens) (UniProt P18031); assay: Inhibition of PTP1B (unknown origin) at 30 uM using p-nitrophenyl phosphate as substrate measured after 30 mins
T1 sequence (whole entry): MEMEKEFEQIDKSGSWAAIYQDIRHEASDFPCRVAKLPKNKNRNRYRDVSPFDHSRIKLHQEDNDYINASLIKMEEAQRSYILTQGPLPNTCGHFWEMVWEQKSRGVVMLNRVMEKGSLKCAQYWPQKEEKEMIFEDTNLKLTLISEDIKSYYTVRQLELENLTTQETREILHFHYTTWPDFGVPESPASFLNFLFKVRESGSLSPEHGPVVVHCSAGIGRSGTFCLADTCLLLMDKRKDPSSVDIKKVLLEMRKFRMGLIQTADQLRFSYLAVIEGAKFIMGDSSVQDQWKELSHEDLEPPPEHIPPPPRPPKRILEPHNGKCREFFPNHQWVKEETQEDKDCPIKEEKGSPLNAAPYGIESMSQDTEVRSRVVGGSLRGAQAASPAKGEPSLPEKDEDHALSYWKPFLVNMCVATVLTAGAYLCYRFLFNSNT
How it was run: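 30 nM PTP1B with 2 mM pNPP in 50 mM MOPS buffer, pH 6.5, with or without compound, 37 °C for 30 min. Stopped with 1 M NaOH; released pNP read at 405 nm absorbance. Oleanolic acid as positive control; IC50 from sigmoidal variable-slope dose-response fit.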

RPMI-8226 = assay: Cytotoxicity against human RPMI8226 cells at 30 uM after 48 hrs by MTS assay; format: cell-based; details: rpmi-8226, 48 h
How it was run: (§1)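 Cells seeded in 96-well plates and grown 24 h, then treated 48 h with compound dissolved in DMSO at a 30 μM working concentration. MTS (20 μL) added and incubated 2 h at 37 °C for viability read-out; method described as MTT assay.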

HeLa = assay: Cytotoxicity against human HeLa cells at 30 uM after 48 hrs by MTS assay; format: cell-based; how it was run: as §1
HepG2 = assay: Cytotoxicity against human HepG2 cells at 30 uM after 48 hrs by MTS assay; format: cell-based; details: hepg2, 48 h; how it was run: as §1
HL-60 = assay: Cytotoxicity against human HL60 cells at 30 uM after 48 hrs by MTS assay; format: cell-based; details: hl-60, 48 h; how it was run: as §1
[2] = target: T2, Tyrosine-protein phosphatase non-receptor type 1 (Homo sapiens, UniProt P18031); assay: Inhibition of PTP1B (unknown origin) using p-nitrophenyl phosphate as substrate measured after 30 mins
T2 sequence (P18031 whole entry): T1 sequence (whole entry)

inhibition [1] | IC50 [2] [µM] | SMILES | Activity (RPMI-8226) | Activity (HeLa) | Activity (HepG2) | Activity (HL-60)
inactive |  | C=C1CCC[C@@]23OC4=C(C[C@]2(C)[C@@H](C)CC[C@]13C)C(=O)C(OC)=CC4=O | Non-Toxic | Non-Toxic | Non-Toxic | Non-Toxic
inactive |  | C=C1CCC[C@H]2[C@](C)(Cc3c(O)c(O)cc4ncoc34)[C@@H](C)CC[C@]12C [NAKIJINOL B] | Non-Toxic | Non-Toxic | Non-Toxic | Non-Toxic
 | 4.8 | C=C1CCC[C@H]2[C@](C)(Cc3c(O)c(O)cc4nc(C)oc34)[C@@H](C)CC[C@]12C | Non-Toxic | Non-Toxic | Non-Toxic | Non-Toxic
inactive |  | C=C1CCC[C@H]2[C@]3(C)Cc4oc(=O)cc(OC)c4[C@]3(C)CC[C@]12C | Non-Toxic | Non-Toxic | Non-Toxic | Non-Toxic
